According to ChEMBL document CHEMBL5356984 (RSC Med Chem, 2023):
Calls of active or inactive are those of the source. No cut-off for these calls is given here.

Key:
[1] = Metabolic stability in simulated intestinal fluid at 37 degreeC at 1 mg/ml measured upto 1 hr by HPLC analysis; type: ADME; settings: simulated gi fluid
In short: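 Compound at 1 mg mL−1 was incubated in simulated intestinal fluid at 37 °C for up to 1 h. Remaining percentage was measured by HPLC on a C18 column (5 µm, 4.6 × 250 mm), eluting with 95% MeOH/5% H2O.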

[2] = Metabolic stability in simulated gastric fluid; type: ADME; settings: simulated gi fluid
[3] = Thermal stability of compound in boiling toluene at 120 degreeC assessed as time taken for compound decomposition at 1 mg/ml by HPLC analysis; type: physicochemical; settings: read-out: T50
[4] = Thermal stability of compound in boiling toluene at 120 degreeC at 1 mg/ml measured for 12 to 24 hrs by HPLC analysis; type: physicochemical; settings: time 12-24 hrs
In short: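 Compound at 1 mg mL−1 was heated in distilled boiling toluene at 120 °C for 0–24 h. Remaining percentage was measured by HPLC on a C18 column (5 µm, 4.6 × 250 mm) with MeOH/H2O gradients: 70→100% or 45→100% MeOH over 2–15 min, held at 100% to 20 min, then re-equilibrated.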

[5] = test system: SK-BR-3; experiment: Induction of apoptosis in human SK-BR-3 cells assessed as increase in cleaved pro-caspase-9 level at 10 to 20 uM incubated for 48 hrs by Western blot analysis; type: functional, cell-based; settings: dose 10-20 µM
In short: (§1)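 Cells exposed 48 h (DMSO vehicle control); trypsinized, lysed in RIPA with phosphatase/protease inhibitors; 20 μg protein on SDS-PAGE, blotted, blocked 5% milk 1 h; primary antibodies 1:1000 overnight at 4 °C, GAPDH 1:10000 as loading control; HRP secondary 1:1000–1:5000; ECL detection.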

[6] = test system: SK-BR-3; experiment: Induction of apoptosis in human SK-BR-3 cells assessed as increase in cleaved PARP level at 10 to 20 uM incubated for 48 hrs by Western blot analysis; type: functional, cell-based; settings: dose 10-20 µM; in short: as §1
[7] = test system: MCF7; experiment: Induction of apoptosis in human MCF7 cells assessed as increase in cleaved PARP level at 10 to 20 uM incubated for 48 hrs by Western blot analysis; type: functional, cell-based; settings: dose 10-20 µM; in short: as §1
[8] = test system: SK-BR-3; experiment: Induction of apoptosis in human SK-BR-3 cells assessed as viable cells at 20 uM incubated for 36 hrs by Annexin V/PI staining based flow cytometry (reference value: 90.4 %); type: functional; settings: read-out: Activity
[9] = test system: SK-BR-3; experiment: Induction of apoptosis in human SK-BR-3 cells assessed as necrotic cells at 10 uM incubated for 36 hrs by Annexin V/PI staining based flow cytometry (reference value: 1.89 %); type: functional
[10] = test system: SK-BR-3; experiment: Induction of apoptosis in human SK-BR-3 cells assessed as early apoptotic cells at 10 uM incubated for 36 hrs by Annexin V/PI staining based flow cytometry (reference value: 2.73 %); type: functional
[11] = test system: SK-BR-3; experiment: Induction of apoptosis in human SK-BR-3 cells assessed as late apoptotic cells at 10 uM incubated for 36 hrs by Annexin V/PI staining based flow cytometry (reference value: 4.95 %); type: functional
[12] = test system: SK-BR-3; experiment: Induction of apoptosis in human SK-BR-3 cells assessed as necrotic cells at 5 uM incubated for 36 hrs by Annexin V/PI staining based flow cytometry (reference value: 1.89 %); type: functional
[13] = test system: SK-BR-3; experiment: Induction of apoptosis in human SK-BR-3 cells assessed as late apoptotic cells at 5 uM incubated for 36 hrs by Annexin V/PI staining based flow cytometry (reference value: 4.95 %); type: functional
[14] = test system: MCF7; experiment: Induction of apoptosis in human MCF7 cells assessed as necrotic cells at 20 uM incubated for 36 hrs by Annexin V/PI staining based flow cytometry (reference value: 2.30 %); type: functional
[15] = test system: MCF7; experiment: Induction of apoptosis in human MCF7 cells assessed as early apoptotic cells at 20 uM incubated for 36 hrs by Annexin V/PI staining based flow cytometry (reference value: 1.13 %); type: functional
[16] = test system: MCF7; experiment: Induction of apoptosis in human MCF7 cells assessed as late apoptotic cells at 10 uM incubated for 36 hrs by Annexin V/PI staining based flow cytometry (reference value: 6.02 %); type: functional
[17] = test system: MCF7; experiment: Induction of apoptosis in human MCF7 cells assessed as viable cells at 10 uM incubated for 36 hrs by Annexin V/PI staining based flow cytometry (reference value: 90.5 %); type: functional; settings: read-out: Activity
[18] = test system: MCF7; experiment: Induction of apoptosis in human MCF7 cells assessed as necrotic cells at 5 uM incubated for 36 hrs by Annexin V/PI staining based flow cytometry (reference value: 2.30 %); type: functional
[19] = test system: MCF7; experiment: Induction of apoptosis in human MCF7 cells assessed as late apoptotic cells at 5 uM incubated for 36 hrs by Annexin V/PI staining based flow cytometry (reference value: 6.02 %); type: functional
[20] = test system: SK-BR-3; experiment: Induction of cell cycle arrest in human SK-BR-3 cells assessed as accumulation of cells at G1 phase at 5 to 10 uM incubated for 36 hrs by PI staining based flow cytometry; type: functional; settings: dose 5-10 µM
In short: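 Following 36 h treatment (0, 5, 10 μM), trypsinized cells fixed overnight in 70% ethanol, treated with RNase (0.2 mg/mL) and PI (0.1 mg/mL) for 20 min, then analysed by flow cytometry for cell-cycle distribution; n = 3 versus control.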

[21] = test system: MCF7; experiment: Effect on AKT level in human MCF7 cells at 5 to 20 uM incubated for 48 hrs by Western blot analysis; type: functional, cell-based; settings: dose 5-20 µM; in short: as §1
[22] = molecular target: T1, Heat shock protein HSP90 (Homo sapiens, UniProt P07900+P08238); experiment: Inhibition of HSP90 in human SK-BR-3 cells assessed as decrease in CDK4 level at 5 to 20 uM incubated for 48 hrs by Western blot analysis; type: cell-based; settings: dose 5-20 µM
In short: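 MCF-7 or SKBr3 cells were exposed for 48 h, then trypsinised, PBS-washed and lysed in RIPA buffer with phosphatase and protease inhibitors. Cleared lysate (14 000 rpm, 4 °C, 15 min) was BCA-quantified, and 20 µg protein was run on SDS-PAGE and blotted. Blots were blocked in 5% milk, incubated with primary antibodies (1:1000) overnight at 4 °C, then HRP secondary, and developed by ECL. GAPDH (1:10000) was the loading control.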

[23] = molecular target: T1, Heat shock protein HSP90; experiment: Competitive binding affinity to N-terminal HSP90 (unknown origin) at 0.03 to 16 uM incubated for 3 hrs in presence of FITC-GA by fluorescence polarization assay; type: protein assay; settings: dose 0.03-16 µM
In short: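 Competition against FITC-geldanamycin (5 nM) for HSP90α (10 nM) in reaction buffer with 1% BSA, DMSO <1%; compounds at 0.03–16.0 μM final; 3 h at room temperature; fluorescence polarization read at ex 485/em 530 nm; activity% = (FPdrug − FPbackground)/(FPenzyme − FPbackground) × 100, curve-fitted.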

[24] = test system: MCF7; experiment: Effect on HSP70 level in human MCF7 cells at 5 to 20 uM incubated for 48 hrs by Western blot analysis; type: functional, cell-based; settings: dose 5-20 µM; in short: as §1
[25] = test system: SK-BR-3; experiment: Effect on HSP70 level in human SK-BR-3 cells at 10 uM incubated for 36 hrs by DAPI staining based immunofluorescence analysis; type: functional, cell-based
In short: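 Cells treated 36 h with DMSO vehicle control, then fixed with 4% paraformaldehyde 15 min, permeabilized with 0.2% Triton X-100 5 min, blocked with 3% BSA 15 min; primary antibody then fluorescent secondary antibody, each 1 h at room temperature; HSP70 green, HSF-1 red, nuclei DAPI; imaged by fluorescence microscopy.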

Stability [1]: Stable
Stability [2]: Unstable
half-life at 1 mg/ml [3]: > 12 h
Stability [4]: Unstable
inhibition [22]: Active
Activity [23]: inactive
SMILES: CN1CCN(/C=C/C(=O)/C=C/c2cccc(O[Si](C)(C)C(C)(C)C)c2)CC1
Activity [5]: Active
Activity [6]: Active
Activity [7]: Active
viability at 20 µM [8]: 18.5%
Activity [9]: 1.7%
Activity [10]: 3.01%
Activity [11]: 8.42%
Activity [12]: 1.81%
Activity [13]: 5.82%
Activity [14]: 16.2%
Activity [15]: 3.58%
Activity [16]: 21.7%
viability at 10 µM [17]: 65.6%
Activity [18]: 8.45%
Activity [19]: 9.96%
Activity [20]: Active
Activity [21]: inactive
Activity [24]: inactive
Activity [25]: inactive
